pEC50: −log10 of the molar value. The source made the active and inactive calls. The rule behind the calls is not given here.
Tests used:
[1] = Cytotoxicity against human PLC/PRF/5 cells expressing mutant p53 gene (codon 249) by MTT assay; assay type: functional, cell-based
Summary of the method: (§1)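 Proliferation was measured by MTT. Cells were seeded at 9 × 10^3 per well and exposed to drug for an unstated period. MTT (0.5 mg/mL) was then added for 3 h at 37 °C, formazan was dissolved in DMSO, and absorbance was read at 570 nm against untreated vehicle controls (final DMSO 0.25% v/v). HepG2 was grown in MEM. Hep3B and PLC/PRF/5 were grown in DMEM with nonessential amino acids and 10% FBS. The doxorubicin-resistant HepG2 subclone was grown in RPMI 1640 with 10% FBS plus 1.2 µM doxorubicin to maintain Pgp.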

HepG2 [2] = test: Cytotoxicity against human HepG2 cells expressing wild type p53 gene by MTT assay; assay type: functional, cell-based; summary of the method: as §1
[3] = Cytotoxicity against human Hep3B cells deficient in p53 gene by MTT assay; assay type: functional, cell-based, Hep 3B2; summary of the method: as §1
HepG2 [4] = test: Cytotoxicity against doxorubicin resistant human HepG2 cells expressing wild type p53 gene by MTT assay; assay type: functional, cell-based; summary of the method: as §1
HepG2 [5] = test: Induction of apoptosis in human HepG2 cells expressing wild type p53 gene assessed as PARP cleavage by Western blot; assay type: functional, cell-based
Summary of the method: (§2)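 Cells treated 24 h, then lysed in Tris 50 mM/NaCl 100 mM/EDTA 5 mM/pyrophosphate 67 mM/1% Triton X-100, pH 7.5, with protease inhibitors. 20 µg soluble protein on 8% SDS-PAGE, nitrocellulose transfer, anti-PARP 1:1000 overnight at 4 °C, HRP anti-rabbit 1:2000 1 h, ECL. β-actin reprobe as loading reference; band densitometry; n = 3.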

[6] = Cytotoxicity against human THLE3 cells by MTT assay; assay type: cell-based
Summary of the method: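 THLE-3 immortalized liver cells cultured in BEGM kit medium, 37 °C, 5% CO2; 9 × 10^3 cells/well. After compound incubation, MTT (0.5 mg/mL) added for 3 h at 37 °C; formazan dissolved in DMSO and read at 570 nm. Untreated cells as vehicle control; DMSO final 0.25% (v/v). EC50 of growth inhibition, n = 3.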

P-gp (ABCB1) [7] = target: T1, P-gp (ABCB1) (Homo sapiens, UniProt P08183); test: Inhibition of P-gp in doxorubicin-resistant human HepG2 cells assessed as potentiation of doxorubicin cytostatic effect at 6.25 uM by MTT assay; assay type: cell-based; settings: probe doxorubicin
HepG2 [8] = test: Effect on MRP1 protein expression in human HepG2 cells expressing wild type p53 gene at 25 uM after 24 hrs by Western blot; assay type: functional, cell-based
Summary of the method: (§3)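 HepG2 cells (MEM, 10% FBS) exposed to 25 µM for 24 h; lysates run on SDS-PAGE, transferred to nitrocellulose and probed with anti-MRP1 or anti-MRP2 antibodies, ECL detection. DMSO final 0.25% (v/v).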

Hep 3B2 [9] = test: Induction of apoptosis in human Hep3B cells deficient in p53 gene assessed as caspase 3 activation; assay type: functional, cell-based
Summary of the method: (§4)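 Cells were treated for 24 h, with etoposide as positive control. Cells (1 × 10^7) were lysed for 2 h at 4 °C and spun at 16000g for 10 min. The supernatant was mixed with assay buffer and the colorimetric substrate […], and pNA release was read at 405 nm. Soluble protein was determined by BCA.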

HepG2 [10] = test: Induction of apoptosis in human HepG2 cells expressing wild type p53 gene assessed as caspase 3 activation; assay type: functional, cell-based; summary of the method: as §4
PLC-PRF-5 [11] = test: Induction of apoptosis in human PLC/PRF/5 cells expressing mutant p53 gene (codon 249) assessed as PARP cleavage by Western blot; assay type: functional, cell-based; summary of the method: as §2
HepG2 [12] = test: Effect on MRP2 protein expression in human HepG2 cells expressing wild type p53 gene at 25 uM after 24 hrs by Western blot; assay type: functional, cell-based; summary of the method: as §3
Hep 3B2 [13] = test: Induction of apoptosis in human Hep3B cells deficient in p53 gene assessed as PARP cleavage by Western blot; assay type: functional, cell-based; summary of the method: as §2
[14] = target: T2, Multidrug resistance-associated protein 1 (Homo sapiens, UniProt P33527); test: Inhibition of MRP1-mediated doxorubicin efflux in doxorubicin resistant human HepG2 cells at 10 to 100 uM by flow cytometry; assay type: cell-based
[15] = target: T2, Multidrug resistance-associated protein 1; test: Inhibition of MRP1-mediated doxorubicin efflux in doxorubicin resistant human HepG2 cells at 100 uM by flow cytometry; assay type: cell-based; settings: hepg2, 100 µM
HepG2 [16] = test: Inhibition of […] doxorubicin efflux in doxorubicin resistant human HepG2 cells uM by flow cytometry; assay type: cell-based
P-gp (ABCB1) [17] = target: T1, P-gp (ABCB1); test: Inhibition of P-gp in doxorubicin-resistant human HepG2 cells assessed as potentiation of doxorubicin cytostatic effect at 25 uM by MTT assay; assay type: cell-based; settings: probe doxorubicin
Summary of the method: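 R-HepG2 cells (doxorubicin-selected HepG2 subclone kept in RPMI 1640 with 1.2 µM doxorubicin) co-treated with compound and doxorubicin; growth read by MTT (0.5 mg/mL, 3 h, 570 nm). Interaction scored by Chou–Talalay combination index at EC20/EC50 levels, Loewe additivity and Bliss independence.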

PLC-PRF-5 [18] = test: Induction of apoptosis in human PLC/PRF/5 cells expressing mutant p53 gene (codon 249) assessed as caspase 3 activation; assay type: functional, cell-based
Summary of the method: (§5)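 After 24 h treatment, 1 × 10^7 cells lysed 2 h at 4 °C and spun at 16000g for 10 min. Supernatant incubated with caspase-3 substrate […], pNA release read at 405 nm, and protein measured by BCA. Activity expressed as fold of control; etoposide as positive control.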

HepG2 [19] = test: Induction of apoptosis in human HepG2 cells expressing wild type p53 gene assessed as caspase 3 activation at 6.25 uM relative to control; assay type: functional; summary of the method: as §5
PLC-PRF-5 [20] = test: Induction of apoptosis in human PLC/PRF/5 cells expressing mutant p53 gene (codon 249) assessed as caspase 3 activation at 6.25 uM relative to control; assay type: functional; summary of the method: as §5

T2 sequence (P33527 whole entry): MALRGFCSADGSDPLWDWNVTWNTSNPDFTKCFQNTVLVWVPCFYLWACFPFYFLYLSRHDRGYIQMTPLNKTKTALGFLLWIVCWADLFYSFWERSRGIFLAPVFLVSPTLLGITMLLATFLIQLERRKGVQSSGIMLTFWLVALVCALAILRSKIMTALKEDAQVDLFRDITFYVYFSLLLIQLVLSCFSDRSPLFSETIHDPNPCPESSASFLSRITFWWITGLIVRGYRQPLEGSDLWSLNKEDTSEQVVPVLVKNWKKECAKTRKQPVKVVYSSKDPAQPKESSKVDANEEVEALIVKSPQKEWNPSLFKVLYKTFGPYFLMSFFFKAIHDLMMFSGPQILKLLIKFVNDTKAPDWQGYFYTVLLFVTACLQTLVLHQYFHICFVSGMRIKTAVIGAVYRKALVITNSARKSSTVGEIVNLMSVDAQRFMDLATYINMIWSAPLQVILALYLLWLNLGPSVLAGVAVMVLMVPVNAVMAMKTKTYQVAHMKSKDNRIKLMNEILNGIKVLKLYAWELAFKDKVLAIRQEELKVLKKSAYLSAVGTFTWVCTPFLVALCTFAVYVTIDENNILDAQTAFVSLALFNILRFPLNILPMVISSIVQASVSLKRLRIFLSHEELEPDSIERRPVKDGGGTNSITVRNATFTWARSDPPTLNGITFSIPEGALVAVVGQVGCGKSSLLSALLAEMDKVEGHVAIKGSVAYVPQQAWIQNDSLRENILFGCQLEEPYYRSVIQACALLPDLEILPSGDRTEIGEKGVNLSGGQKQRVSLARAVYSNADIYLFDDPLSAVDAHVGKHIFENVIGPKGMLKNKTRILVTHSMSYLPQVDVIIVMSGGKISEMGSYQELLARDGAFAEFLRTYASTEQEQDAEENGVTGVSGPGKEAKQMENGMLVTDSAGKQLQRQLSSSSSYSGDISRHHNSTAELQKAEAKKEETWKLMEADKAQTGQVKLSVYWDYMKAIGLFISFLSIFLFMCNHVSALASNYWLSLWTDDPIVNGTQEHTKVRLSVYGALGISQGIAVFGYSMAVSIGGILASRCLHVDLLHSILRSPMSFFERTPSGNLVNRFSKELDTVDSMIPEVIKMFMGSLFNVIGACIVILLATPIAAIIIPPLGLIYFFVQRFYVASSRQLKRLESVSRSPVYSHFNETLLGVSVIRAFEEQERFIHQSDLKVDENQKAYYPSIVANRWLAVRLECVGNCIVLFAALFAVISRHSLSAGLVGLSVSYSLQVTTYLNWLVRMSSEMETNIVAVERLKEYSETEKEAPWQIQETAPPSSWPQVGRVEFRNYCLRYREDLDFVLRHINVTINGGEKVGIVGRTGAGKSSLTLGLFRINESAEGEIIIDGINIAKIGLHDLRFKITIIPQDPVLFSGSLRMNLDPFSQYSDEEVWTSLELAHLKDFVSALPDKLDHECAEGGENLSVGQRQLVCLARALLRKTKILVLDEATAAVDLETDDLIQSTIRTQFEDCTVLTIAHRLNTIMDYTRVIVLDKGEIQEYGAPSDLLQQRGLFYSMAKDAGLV
T1 sequence (P08183 whole entry): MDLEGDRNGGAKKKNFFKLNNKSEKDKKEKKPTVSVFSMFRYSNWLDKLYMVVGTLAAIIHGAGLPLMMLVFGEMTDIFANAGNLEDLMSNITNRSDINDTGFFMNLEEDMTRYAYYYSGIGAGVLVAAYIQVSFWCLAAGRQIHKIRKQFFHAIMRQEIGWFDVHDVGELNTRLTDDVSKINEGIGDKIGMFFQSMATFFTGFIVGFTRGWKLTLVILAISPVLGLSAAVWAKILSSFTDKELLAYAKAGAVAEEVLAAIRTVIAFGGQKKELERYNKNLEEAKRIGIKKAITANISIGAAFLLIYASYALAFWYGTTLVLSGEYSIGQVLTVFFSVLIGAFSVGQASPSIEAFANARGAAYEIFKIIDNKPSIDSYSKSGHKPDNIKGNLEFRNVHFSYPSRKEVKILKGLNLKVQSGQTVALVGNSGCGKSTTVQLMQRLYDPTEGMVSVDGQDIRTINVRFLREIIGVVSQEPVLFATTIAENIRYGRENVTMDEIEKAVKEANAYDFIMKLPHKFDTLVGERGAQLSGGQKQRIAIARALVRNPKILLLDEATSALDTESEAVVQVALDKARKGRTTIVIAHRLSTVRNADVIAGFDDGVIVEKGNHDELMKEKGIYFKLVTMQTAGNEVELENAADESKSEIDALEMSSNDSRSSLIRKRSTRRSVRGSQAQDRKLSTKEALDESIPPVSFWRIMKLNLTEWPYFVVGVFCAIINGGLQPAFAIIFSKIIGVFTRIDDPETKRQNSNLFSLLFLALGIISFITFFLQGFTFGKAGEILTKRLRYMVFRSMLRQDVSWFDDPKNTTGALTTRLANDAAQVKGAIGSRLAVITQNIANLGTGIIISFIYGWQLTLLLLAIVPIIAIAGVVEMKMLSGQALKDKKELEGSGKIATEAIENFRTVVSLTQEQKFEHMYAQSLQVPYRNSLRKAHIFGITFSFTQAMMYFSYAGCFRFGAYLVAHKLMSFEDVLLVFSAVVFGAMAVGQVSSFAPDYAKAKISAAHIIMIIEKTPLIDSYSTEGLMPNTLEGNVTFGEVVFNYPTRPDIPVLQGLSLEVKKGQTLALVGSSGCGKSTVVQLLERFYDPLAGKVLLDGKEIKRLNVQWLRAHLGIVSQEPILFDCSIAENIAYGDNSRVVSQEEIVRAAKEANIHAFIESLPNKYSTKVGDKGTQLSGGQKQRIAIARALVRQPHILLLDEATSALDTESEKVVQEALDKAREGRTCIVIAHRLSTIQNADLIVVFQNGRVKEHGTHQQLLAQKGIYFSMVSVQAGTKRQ

Structure (SMILES)	pEC50 [1]	pEC50 (HepG2 [2])	pEC50 [3]	pEC50 (HepG2 [4])	Activity (HepG2 [5])	pEC50 [6]	Activity (HepG2 [8])	Activity (Hep 3B2 [9])	Activity (HepG2 [10])	Activity (HepG2 [12])	Activity (Hep 3B2 [13])	also measured
COc1cccc2c1C(=O)c1c(O)c3c(c(O)c1C2=O)C[C@@](O)(C(=O)CO)C[C@@H]3O[C@H]1C[C@H](N)[C@H](O)[C@H](C)O1 [DOXORUBICIN]	< 5.00	5.21	5.25	< 5.00	–	–	–	–	–	–	–	–
Cc1coc2c1C(=O)C(=O)c1c-2ccc2c(C)cccc12 [TANSHINONE I]	< 5.00	5.20	< 5.00	< 5.00	Dose-dependent effect	4.13	inactive	inactive	Active	inactive	inactive	inhibition at 6.25 µM (P-gp (ABCB1) [7]): 50%; Activity (PLC-PRF-5 [11]): Active
Cc1coc2c1C(=O)C(=O)c1c-2ccc2c1CCCC2(C)C [TANSHINONE IIA]	–	–	–	–	Dose-dependent effect	4.24	inactive	inactive	Active	inactive	inactive	–
COc1ccc2c(c1)c(CC(=O)O)c(C)n2C(=O)c1ccc(Cl)cc1 [INDOMETHACIN]	–	–	–	–	–	–	–	–	–	–	–	inhibition (INH) [14]: Not Active; inhibition (INH) [15]: Active
C=C(CC)C(=O)c1ccc(OCC(=O)O)c(Cl)c1Cl	–	–	–	–	–	–	–	–	–	–	–	inhibition (HepG2 [16]): Active
C[C@H]1COC2=C1C(=O)C(=O)c1c2ccc2c1CCCC2(C)C [CRYPTOTANSHINONE]	–	–	–	–	Dose-dependent effect	4.64	inactive	inactive	Active	inactive	inactive	inhibition at 25 µM (P-gp (ABCB1) [17]): 50%; Activity (PLC-PRF-5 [18]): Dose-dependent effect
COc1cc([C@@H]2c3cc4c(cc3[C@@H](O[C@@H]3O[C@@H]5CO[C@@H](C)O[C@H]5[C@H](O)[C@H]3O)[C@H]3COC(=O)[C@H]23)OCO4)cc(OC)c1O	–	–	–	–	–	–	–	inactive	Active	–	–	–
Cc1cccc2c3c(ccc12)C1=C(C(=O)C3=O)[C@@H](C)CO1 [DIHYDROTANSHINONE I]	< 5.00	5.60	5.26	5.33	Dose-dependent effect	5.19	inactive	inactive	Active	inactive	inactive	fold change (FC) (HepG2 [19]): 2; fold change (FC) (PLC-PRF-5 [20]): 2.5; Activity (PLC-PRF-5 [11]): Active
